Source: ChEMBL document CHEMBL4610039, “Design, synthesis and apoptosis-related antiproliferative activities of chelidonine derivatives” (Bioorg Med Chem Lett, 2020)
The source made the active and inactive calls. The calls are words filed in the database; no cut-off is given here.

Experiments:
K562 [1] = experiment: Induction of apoptosis in human K562 cells by annexin V-FITC/propidium iodide staining based flow cytometry; format: functional, cell-based
K562 [2] = experiment: Induction of mitochondrial membrane potential loss in human K562 cells assessed as cell population with mitochondrial membrane potential collapse at 0.55 uM after 48 hrs by JC1 staining-based flow cytometry analysis (reference value: 7.04%); format: functional
PBMC = experiment: Cytotoxicity against human PBMC assessed as reduction in cell growth after 72 hrs by MTT assay; format: cell-based
How it was run: (§1)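 Human HepG2, MCF-7, HCT-116 and K562 tumour cells plus normal L-02 hepatocytes and PBMCs were exposed to compounds for 72 h and growth was read by MTT. 5-Fu served as positive control. IC50 is the concentration inhibiting 50% of cell growth, given as mean ± standard deviation of three independent experiments.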

K562 [3] = experiment: Induction of mitochondrial membrane potential loss in human K562 cells after 48 hrs by JC1 staining-based flow cytometry analysis; format: functional, cell-based
K562 [4] = experiment: Induction of apoptosis in human K562 cells assessed as viable cells at 2.20 uM after 48 hrs by annexin V-FITC/propidium iodide staining based flow cytometry (reference value: 96.26%); format: functional; details: K562, 48 h, read-out: Activity
HCT-116 = experiment: Antiproliferative activity against human HCT116 cells assessed as reduction in cell growth after 72 hrs by MTT assay; format: functional, cell-based; details: HCT-116, 72 h; how it was run: as §1
K562 [5] = experiment: Induction of cell cycle arrest in human K562 cells assessed as accumulation at G1 phase at 2.20 uM after 72 hrs by propidium iodide staining based flow cytometry (reference value: 56.13%); format: functional
How it was run: (§2)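 For cell cycle, K562 cells were treated 72 h at 0, 0.55, 1.10 or 2.20 μM, with a solvent control. Cells were stained with PI and G1, S and G2/M fractions determined by flow cytometry.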

K562 [6] = experiment: Induction of cell cycle arrest in human K562 cells assessed as accumulation at G1 phase at 1.10 uM after 72 hrs by propidium iodide staining based flow cytometry (reference value: 56.13%); format: functional; how it was run: as §2
K562 [7] = experiment: Induction of apoptosis in human K562 cells assessed as reduction in clusterin protein expression after 24 hrs by chemiluminescence based protein array analysis; format: functional, cell-based
How it was run: (§3)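 K562 cells were treated for 24 h, then proteins were extracted and run on a human apoptosis protein array. Chemiluminescent signals were detected with a digital imaging system.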

K562 [8] = experiment: Induction of apoptosis in human K562 cells assessed as increase in Bad protein expression after 24 hrs by chemiluminescence based protein array analysis; format: functional, cell-based; how it was run: as §3
K562 [9] = experiment: Antiproliferative activity against human K562 cells assessed as reduction in cell growth after 72 hrs by MTT assay; format: functional, cell-based; details: K562, 72 h; how it was run: as §1
HepG2 = experiment: Antiproliferative activity against human HepG2 cells assessed as reduction in cell growth after 72 hrs by MTT assay; format: functional, cell-based; details: HepG2, 72 h; how it was run: as §1
K562 [10] = experiment: Induction of cell cycle arrest in human K562 cells assessed as accumulation at S phase at 2.20 uM after 72 hrs by propidium iodide staining based flow cytometry (reference value: 35.68%); format: functional; how it was run: as §2
K562 [11] = experiment: Induction of apoptosis in human K562 cells assessed as viable cells at 0.55 uM after 48 hrs by annexin V-FITC/propidium iodide staining based flow cytometry (reference value: 96.26%); format: functional; details: K562, 48 h, read-out: Activity

IC50 (HCT-116): 4.36 µM
IC50 (K562 [9]): 1.12 µM
IC50 (HepG2): 3.91 µM
Compound: CN1Cc2c(ccc3c2OCO3)[C@H]2[C@@H](OC(=O)CCCC(=O)OCC#CCOc3no[n+]([O-])c3S(=O)(=O)c3ccccc3)Cc3cc4c(cc3[C@H]21)OCO4
Activity (K562 [1]): Dose-dependent effect
Activity (K562 [2]): 19.29%
IC50 (PBMC): > 40 µM
Activity (K562 [3]): Dose-dependent effect
viability at 2.2 µM (K562 [4]): 45%
Activity (K562 [5]): 32.41%
Activity (K562 [6]): 41.27%
Activity (K562 [7]): Active
Activity (K562 [8]): Active
Activity (K562 [10]): 59.72%
viability at 0.55 µM (K562 [11]): 88.3%
